# Experimental data of several laboratories.
# Each line is one published result; the experiments were not run side by side.
# Organism: Staphylococcus aureus
# Observed: microbial growth
Compound,technique,strain,time,notes,MIC
COc1ccc(Cc2cnc(N)nc2N)cc1OC,broth dilution,,,,~50 µM
CN[C@H](CC(C)C)C(=O)N[C@H]1C(=O)N[C@@H](CC(N)=O)C(=O)N[C@H]2C(=O)N[C@H]3C(=O)N[C@H](C(=O)N[C@H](C(=O)O)c4cc(O)cc(O)c4-c4cc3ccc4O)[C@H](O)c3ccc(c(Cl)c3)Oc3cc2cc(c3O[C@@H]2O[C@H](CO)[C@@H](O)[C@H](O)[C@H]2O[C@H]2C[C@](C)(N)[C@H](O)[C@H](C)O2)Oc2ccc(cc2Cl)[C@H]1O,broth dilution,ATCC29213,,,1 µg/mL
CN[C@H](CC(C)C)C(=O)N[C@H]1C(=O)N[C@@H](CC(N)=O)C(=O)N[C@H]2C(=O)N[C@H]3C(=O)N[C@H](C(=O)N[C@H](C(=O)O)c4cc(O)cc(O)c4-c4cc3ccc4O)[C@H](O)c3ccc(c(Cl)c3)Oc3cc2cc(c3O[C@@H]2O[C@H](CO)[C@@H](O)[C@H](O)[C@H]2O[C@H]2C[C@](C)(N)[C@H](O)[C@H](C)O2)Oc2ccc(cc2Cl)[C@H]1O,,UAMS1,,,1 µg/mL
CN[C@H](CC(C)C)C(=O)N[C@H]1C(=O)N[C@@H](CC(N)=O)C(=O)N[C@H]2C(=O)N[C@H]3C(=O)N[C@H](C(=O)N[C@H](C(=O)O)c4cc(O)cc(O)c4-c4cc3ccc4O)[C@H](O)c3ccc(c(Cl)c3)Oc3cc2cc(c3O[C@@H]2O[C@H](CO)[C@@H](O)[C@H](O)[C@H]2O[C@H]2C[C@](C)(N)[C@H](O)[C@H](C)O2)Oc2ccc(cc2Cl)[C@H]1O,,BAA2312,,drug-resistant strain,0.78 µg/mL
CC1C(=NOCc2cn(-c3ccccc3)nn2)CC(c2ccccc2)OC1c1ccccc1 (stereo not drawn),broth dilution,MTCC96,24 h,,25 µg/mL
CCCC(=O)CP(=O)(O)O,,ATCC33591 MRSA,,drug-resistant strain,> 200 µg/mL
CC1=C(C(=O)O)N2C(=O)[C@@H](NC(=O)[C@H](N)C3=CCC=CC3)[C@H]2SC1,,USA300,,,128 µg/mL
Cc1ccc2nc(-c3ccncc3)[nH]c2c1,broth dilution,ATCC43300 MRSA,,drug-resistant strain,128 µg/mL
COC(=O)c1cccc(Oc2ccc(NC(=O)Nc3ccc(Cl)c(C(F)(F)F)c3)cc2)c1,,NCTC8325,,,0.5 µM
CC(=O)Nc1c2sscc-2[nH]c1=O,,MRSA,,drug-resistant strain,2.5 µM
Cc1ccc2nc(-c3cccc(O)c3)[nH]c2c1,broth dilution,ATCC43300 MRSA,,drug-resistant strain,64 µg/mL
CCC(CC)c1cc(CCN2CCCN(Cc3ccc(C(F)(F)F)cc3)CC2)nc(-c2ccncc2)n1,,ATCCBAA1720,,"drug-resistant strain, clinical isolate",6 µg/mL
COC(=O)c1cc(-c2cccc(NC(=O)Nc3cc(OC)ccc3OC)c2)on1,broth dilution,ATCC29213,,,> 64 µg/mL
COc1ccc(-c2nc3ccccc3n2Cc2ccccc2)cc1OC,broth dilution,ATCC43300 MRSA,,drug-resistant strain,8 µg/mL
COC(=O)c1cc(-c2cccc(NC(=O)Nc3ccc(F)cc3F)c2)on1,broth dilution,ATCC29213,,,> 64 µg/mL
CCCCCCCC(=O)NP(=O)(O)O,,ATCC33591 MRSA,,drug-resistant strain,> 200 µg/mL
COC[C@H]1OC(=O)c2coc3c2[C@@]1(C)C1=C(C3=O)[C@@H]2CCC(=O)[C@@]2(C)C[C@H]1OC(C)=O,,NCTC8325,,,> 30 µM
O=[N+]([O-])c1cccc(-c2nc3ccccc3[nH]2)c1,broth dilution,ATCC43300 MRSA,,drug-resistant strain,64 µg/mL
COC(=O)c1cc(-c2cccc(NC(=O)Nc3cccc(C(F)(F)F)c3)c2)on1,broth dilution,ATCC29213,,,> 64 µg/mL
O=C(CCCCCCCCCCOc1ccccc1)CP(=O)(O)O,,ATCC33591 MRSA,,drug-resistant strain,100 µg/mL
CNC(=O)c1cc(Oc2ccc(NC(=S)Nc3ccc(Cl)c(C(F)(F)F)c3)cc2)ccn1,,NCTC8325,,,10 µM
Cc1ccc2nc(-c3ccc(N(C)C)cc3)[nH]c2c1,broth dilution,ATCC43300 MRSA,,drug-resistant strain,128 µg/mL
Cc1cccc2nc(-c3ccc([N+](=O)[O-])o3)[nH]c12,broth dilution,ATCC700699 MRSA,,drug-resistant strain,2 µg/mL
CC(c1ccc(Cl)c(Cl)c1)n1cnc2cc3c(cc21)CCCC3 (stereo not drawn),,,,,3.1 to 6.3 µg/mL
COC(=O)c1cc(-c2cccc(NC(=O)Nc3cccc(Br)c3)c2)on1,broth dilution,ATCC29213,,,> 64 µg/mL
C=C(NC(=O)C(=C)NC(=O)c1csc(C2=N[C@@H]3c4csc(n4)[C@H]4NC(=O)c5csc(n5)[C@H]([C@](C)(O)[C@@H](C)O)NC(=O)[C@H]5CSC(=N5)/C(=C/C)NC(=O)[C@H]([C@@H](C)O)NC(=O)c5csc(n5)[C@]3(CC2)NC(=O)[C@H](C)NC(=O)C(=C)NC(=O)[C@H](C)NC(=O)[C@H]([C@@H](C)CC)N[C@@H]2C=Cc3c([C@H](C)O)cc(nc3[C@H]2O)C(=O)O[C@@H]4C)n1)C(N)=O,,MRSA,,,0.12 µg/mL
C[C@@H](O)[C@H]1C(=O)N2C(C(=O)O)=C(S[C@@H]3CN[C@H](C(=O)N(C)C)C3)[C@H](C)[C@H]12,,USA300,,,1 µg/mL
Cc1ccc2[nH]c3c(c2c1)CCCC3NCCc1ccc(O)cc1 (stereo not drawn),broth dilution,MRSA USA300,,,16 µg/mL
COC(=O)c1cc(-c2cccc(NC(=S)NC3CCCCC3)c2)on1,broth dilution,ATCC29213,,,> 64 µg/mL
CO[C@H]1[C@H](O[C@H]([C@H]2O[C@@H](n3ccc(=O)[nH]c3=O)[C@H](O)[C@@H]2O)[C@H](NCCCNC(=O)[C@@H](NC(=O)[C@@H](NC(=O)N[C@H](C(=O)O)C(C)C)[C@@H]2CCN=C(N)N2)[C@@H](OC(=O)CCCCC(C)C)C(C)C)C(=O)O)O[C@H](CN)[C@H]1O,,NEWMAN,,,> 32 µg/mL
CCCCCC/C=C\CCCCCCCCCc1cc(O)cc(O)c1,broth dilution,USA300,,drug-resistant strain,> 64 µg/mL
COC(=O)c1cc(-c2cccc(NC(=O)Nc3cccc(C#N)c3)c2)on1,broth dilution,ATCC29213,,,> 64 µg/mL
CC1(C)CC[C@]2(C(=O)O)CC[C@]3(C)C(=CC[C@@H]4[C@@]5(C)CC[C@H](O)C(C)(C)[C@@H]5CC[C@]43C)[C@@H]2C1,,83254,,,64 µg/mL
O=C(CCCCC1CCCCC1)CP(=O)(O)O,,ATCC33591 MRSA,,drug-resistant strain,> 200 µg/mL
COC(=O)c1cc(-c2cccc(NC(=O)Nc3ccc(F)c(F)c3)c2)on1,broth dilution,ATCC29213,,,> 64 µg/mL
O=[N+]([O-])c1ccc(/C=N/Nc2nc(Nc3ccccc3)nc(Nc3ccccc3)n2)o1,,ATCC43300,,,2.4 µM
O=[N+]([O-])c1ccc(-c2nc3ccccc3n2Cc2ccccc2)cc1,broth dilution,ATCC43300 MRSA,,drug-resistant strain,4 µg/mL
CCCCCCCCCCCCCCCC(=O)N(C)[C@H](CO)C(=O)N[C@H](C)C(=O)NCC(=O)N(C)[C@@H]1C(=O)N[C@@H](C)C(=O)N[C@H](C(=O)O)Cc2ccc(O)c(c2)-c2cc1ccc2O,,MRSA,,,25 µg/mL
COc1ccc(NC(=O)Nc2ccc(Cl)c(C(F)(F)F)c2)cc1,,NCTC8325,,,3 µM
CCCCCC/C=C\CCCCCCCCCC(=O)NP(=O)(O)O,,ATCC33591 MRSA,,drug-resistant strain,200 µg/mL
Cc1ccc2nc(-c3ccc(Cl)cc3)n(Cc3ccccc3)c2c1,broth dilution,ATCC43300 MRSA,,drug-resistant strain,8 µg/mL
CN[C@H](CC(C)C)C(=O)N[C@H]1C(=O)N[C@@H](CC(N)=O)C(=O)N[C@H]2C(=O)N[C@H]3C(=O)N[C@H](C(=O)N[C@H](C(=O)O)c4cc(O)cc(O)c4-c4cc3ccc4O)[C@H](O)c3ccc(c(Cl)c3)Oc3cc2cc(c3O[C@@H]2O[C@H](CO)[C@@H](O)[C@H](O)[C@H]2O[C@H]2C[C@](C)(N)[C@H](O)[C@H](C)O2)Oc2ccc(cc2Cl)[C@H]1O,broth dilution,25923,,,0.78 µM
Cc1ccc2[nH]c3c(c2c1)CCCC3NCCc1ccc(Br)cc1 (stereo not drawn),broth dilution,VISA,,,4 µg/mL
Clc1ccc(-c2nc3ccccc3n2Cc2ccccc2)cc1Cl,broth dilution,ATCC43300 MRSA,,drug-resistant strain,16 µg/mL
COC(=O)c1cc(-c2cccc(NC(=O)Nc3ccc(Cl)c(Cl)c3)c2)on1,broth dilution,ATCC29213,,,> 64 µg/mL
